Source: ChEMBL document CHEMBL1649465, “In vitro activity of ceftaroline alone and in combination against clinical isolates of resistant gram-negative pathogens, including beta-lactamase-producing Enterobacteriaceae and Pseudomonas aeruginosa” (2009)
Values after ≈ are worked out from the molar mass of the structure shown. Active and inactive are the calls of the source. The calls are words filed in the database; no cut-off is given here.

Tests used:
Escherichia coli [1] = test: Antimicrobial activity against Escherichia coli isolate 5401 by broth microdilution method; assay type: functional
Pseudomonas aeruginosa [2] = test: Bactericidal activity against Pseudomonas aeruginosa isolate 956 at 1/4 times MIC after 24 hrs by time kill analysis; assay type: functional, organism-based
Procedure, shortened: (§1)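 Duplicate 24-h time-kill of the drug combination, each agent at one-fourth its MIC. […] Counts were taken by spiral plating after dilution in cold saline.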

Pseudomonas aeruginosa [3] = test: Antimicrobial activity against Pseudomonas aeruginosa isolate 796 by broth microdilution method; assay type: functional
Pseudomonas aeruginosa [4] = test: Bactericidal activity against Pseudomonas aeruginosa isolate 1037 at 1/4 times MIC after 24 hrs by time kill analysis; assay type: functional, organism-based; procedure, shortened: as §1
Klebsiella pneumoniae [5] = test: Bactericidal activity against Klebsiella pneumoniae isolate 5436 at 1/4 times MIC after 24 hrs by time kill analysis; assay type: functional, organism-based; procedure, shortened: as §1
Pseudomonas aeruginosa [6] = test: Bactericidal activity against Pseudomonas aeruginosa isolate 796 at 1/4 times MIC after 24 hrs by time kill analysis; assay type: functional, organism-based; procedure, shortened: as §1
Klebsiella pneumoniae [7] = test: Bactericidal activity against Klebsiella pneumoniae isolate 5427 at 1/4 times MIC after 24 hrs by time kill analysis; assay type: functional, organism-based
Procedure, shortened: (§2)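 Duplicate time-kill assays in 2-ml cultures of Mg/Ca-supplemented Mueller-Hinton broth. […] Samples taken at 0, 1, 2, 4, 8 and 24 h, serially diluted in cold 0.9% NaCl and spiral-plated for colony counts. Detection limit 2 log10 CFU/ml. Reported as decrease in log10 CFU/ml (mean ± SD).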

Escherichia coli [8] = test: Bactericidal activity against Escherichia coli isolate 5411 at 1/4 times MIC after 24 hrs by time kill analysis; assay type: functional, organism-based; procedure, shortened: as §2
Klebsiella pneumoniae [9] = test: Antimicrobial activity against Klebsiella pneumoniae isolate 5427 by broth microdilution method; assay type: functional
Escherichia coli [10] = test: Bactericidal activity against Escherichia coli isolate 5401 at 1/4 times MIC after 24 hrs by time kill analysis; assay type: functional, organism-based; procedure, shortened: as §2
Pseudomonas aeruginosa [11] = test: Bactericidal activity against Pseudomonas aeruginosa isolate 1019 at 1/4 times MIC after 24 hrs by time kill analysis; assay type: functional, organism-based; procedure, shortened: as §1
Escherichia coli [12] = test: Antimicrobial activity against ESBL-producing Escherichia coli by broth microdilution method; assay type: functional
Pseudomonas aeruginosa [13] = test: Antimicrobial activity against Pseudomonas aeruginosa isolate 956 by broth microdilution method; assay type: functional
Enterobacter cloacae [14] = test: Antimicrobial activity against Enterobacter cloacae isolate 5420 by broth microdilution method; assay type: functional
Pseudomonas aeruginosa [15] = test: Antimicrobial activity against Pseudomonas aeruginosa isolate 1019 by broth microdilution method; assay type: functional
Klebsiella pneumoniae [16] = test: Antimicrobial activity against ESBL-producing Klebsiella pneumoniae by broth microdilution method; assay type: functional
Enterobacter cloacae [17] = test: Antimicrobial activity against Enterobacter cloacae isolate 4073 by broth microdilution method; assay type: functional
Escherichia coli [18] = test: Antimicrobial activity against Escherichia coli isolate 5411 by broth microdilution method; assay type: functional
Klebsiella pneumoniae [19] = test: Antimicrobial activity against Klebsiella pneumoniae isolate 5436 by broth microdilution method; assay type: functional
Enterobacter cloacae [20] = test: Antimicrobial activity against […] Enterobacter cloacae by broth microdilution method; assay type: functional
Pseudomonas aeruginosa [21] = test: Antimicrobial activity against Pseudomonas aeruginosa isolate 1037 by broth microdilution method; assay type: functional
Pseudomonas aeruginosa [22] = test: Antimicrobial activity against Pseudomonas aeruginosa by broth microdilution method; assay type: functional

SMILES	MBC (Escherichia coli [1]) [µg/mL]	MIC (Escherichia coli [1]) [µg/mL]	inhibition (Pseudomonas aeruginosa [2])	MIC (Pseudomonas aeruginosa [3]) [µg/mL]	inhibition (Pseudomonas aeruginosa [4])	inhibition (Klebsiella pneumoniae [5])	inhibition (Pseudomonas aeruginosa [6])	inhibition (Klebsiella pneumoniae [7])	inhibition (Escherichia coli [8])	MBC (Klebsiella pneumoniae [9]) [µg/mL]	MIC (Klebsiella pneumoniae [9]) [µg/mL]	inhibition (Escherichia coli [10])	inhibition (Pseudomonas aeruginosa [11])	MBC (Escherichia coli [12]) [µg/mL]	MIC (Pseudomonas aeruginosa [13]) [µg/mL]	MBC (Klebsiella pneumoniae [16]) [µg/mL]	MIC (Klebsiella pneumoniae [16]) [µg/mL]	MBC (Escherichia coli [18]) [µg/mL]	MIC (Escherichia coli [18]) [µg/mL]	MIC (Klebsiella pneumoniae [19]) [µg/mL]	further results
CO/N=C(\C(=O)N[C@@H]1C(=O)N2C(C(=O)[O-])=C(C[N+]3(C)CCCC3)CS[C@H]12)c1csc(N)n1	4 (≈ 8.32 µM)	4 (≈ 8.32 µM)	inactive	8 (≈ 16.6 µM)	inactive	inactive	inactive	inactive	inactive	1 (≈ 2.08 µM)	0.5 (≈ 1.04 µM)	inactive	inactive	0.25 (≈ 0.52 µM)							
NCC[C@H](O)C(=O)N[C@@H]1C[C@H](N)[C@@H](O[C@H]2O[C@H](CN)[C@@H](O)[C@H](O)[C@H]2O)[C@H](O)[C@H]1O[C@H]1O[C@H](CO)[C@@H](O)[C@H](N)[C@H]1O [AMIKACIN]	4 (≈ 6.83 µM)	2 (≈ 3.42 µM)	inactive	16 (≈ 27.3 µM)	inactive	inactive	inactive	inactive	inactive	2 (≈ 3.42 µM)	2 (≈ 3.42 µM)	inactive	inactive	4 (≈ 6.83 µM)	4 (≈ 6.83 µM)	1 (≈ 1.71 µM)	1 (≈ 1.71 µM)	16 (≈ 27.3 µM)	8 (≈ 13.7 µM)	1 (≈ 1.71 µM)	MBC (Pseudomonas aeruginosa [13]): 64 µg/mL (≈ 109 µM); MBC (Pseudomonas aeruginosa [3]): 32 µg/mL (≈ 54.6 µM); MBC (Enterobacter cloacae [14]): 2 µg/mL (≈ 3.42 µM); MIC (Enterobacter cloacae [14]): 1 µg/mL (≈ 1.71 µM); MBC (Pseudomonas aeruginosa [15]): 4 µg/mL (≈ 6.83 µM); MIC (Pseudomonas aeruginosa [15]): 4 µg/mL (≈ 6.83 µM); MBC (Enterobacter cloacae [17]): 8 µg/mL (≈ 13.7 µM); MIC (Enterobacter cloacae [17]): 1 µg/mL (≈ 1.71 µM); MBC (Klebsiella pneumoniae [19]): 2 µg/mL (≈ 3.42 µM); MBC (Enterobacter cloacae [20]): 1 µg/mL (≈ 1.71 µM); MIC (Enterobacter cloacae [20]): 0.5 µg/mL (≈ 0.854 µM); MBC (Pseudomonas aeruginosa [21]): 4 µg/mL (≈ 6.83 µM); MIC (Pseudomonas aeruginosa [21]): 2 µg/mL (≈ 3.42 µM); MBC (Pseudomonas aeruginosa [22]): 2 µg/mL (≈ 3.42 µM); MIC (Pseudomonas aeruginosa [22]): 2 µg/mL (≈ 3.42 µM); MIC (Escherichia coli [12]): 1 µg/mL (≈ 1.71 µM)
C[C@H]1[C@H](NC(=O)/C(=N\OC(C)(C)C(=O)O)c2csc(N)n2)C(=O)N1S(=O)(=O)O [AZTREONAM]	0.25 (≈ 0.574 µM)	0.25 (≈ 0.574 µM)	inactive		inactive	inactive	inactive	inactive	inactive	1 (≈ 2.3 µM)	0.5 (≈ 1.15 µM)	inactive	inactive	> 0.125	8 (≈ 18.4 µM)	> 0.5	> 0.25	32 (≈ 73.5 µM)	8 (≈ 18.4 µM)	64 (≈ 147 µM)	MIC (Escherichia coli [12]): > 0.125 µg/mL
C[C@H]1COc2c(N3CCN(C)CC3)c(F)cc3c(=O)c(C(=O)O)cn1c23.C[C@H]1COc2c(N3CCN(C)CC3)c(F)cc3c(=O)c(C(=O)O)cn1c23.O [LEVOFLOXACIN]	32	32	inactive		inactive	inactive	inactive	inactive	inactive	2	0.25	inactive	inactive	0.06	0.5	> 0.25	> 0.25	16	8	4	MBC (Pseudomonas aeruginosa [13]): 1 µg/mL; MBC (Pseudomonas aeruginosa [3]): 2 µg/mL; MBC (Enterobacter cloacae [14]): 0.06 µg/mL; MIC (Enterobacter cloacae [14]): 0.06 µg/mL; MBC (Pseudomonas aeruginosa [15]): 1 µg/mL; MIC (Pseudomonas aeruginosa [15]): 0.5 µg/mL; MBC (Enterobacter cloacae [17]): 0.06 µg/mL; MIC (Enterobacter cloacae [17]): 0.06 µg/mL; MBC (Klebsiella pneumoniae [19]): 4 µg/mL; MBC (Enterobacter cloacae [20]): 0.03 µg/mL; MIC (Enterobacter cloacae [20]): 0.03 µg/mL; MBC (Pseudomonas aeruginosa [21]): 0.5 µg/mL; MIC (Pseudomonas aeruginosa [21]): 0.25 µg/mL; MBC (Pseudomonas aeruginosa [22]): 0.5 µg/mL; MIC (Pseudomonas aeruginosa [22]): 0.25 µg/mL
C[C@@H](O)[C@H]1C(=O)N2C(C(=O)O)=C(S[C@@H]3CN[C@H](C(=O)N(C)C)C3)[C@H](C)[C@H]12 [MEROPENEM]	0.06 (≈ 0.156 µM)	0.06 (≈ 0.156 µM)	inactive	1 (≈ 2.61 µM)	inactive	inactive	inactive	inactive	inactive	16 (≈ 41.7 µM)	4 (≈ 10.4 µM)	inactive	inactive	0.06 (≈ 0.156 µM)	0.25 (≈ 0.652 µM)	0.06 (≈ 0.156 µM)	0.03 (≈ 0.0782 µM)	0.06 (≈ 0.156 µM)	0.06 (≈ 0.156 µM)	0.06 (≈ 0.156 µM)	MBC (Pseudomonas aeruginosa [13]): 2 µg/mL (≈ 5.22 µM); MBC (Pseudomonas aeruginosa [3]): 2 µg/mL (≈ 5.22 µM); MBC (Enterobacter cloacae [14]): 0.125 µg/mL (≈ 0.326 µM); MIC (Enterobacter cloacae [14]): 0.125 µg/mL (≈ 0.326 µM); MBC (Pseudomonas aeruginosa [15]): 2 µg/mL (≈ 5.22 µM); MIC (Pseudomonas aeruginosa [15]): 1 µg/mL (≈ 2.61 µM); MBC (Enterobacter cloacae [17]): 0.5 µg/mL (≈ 1.3 µM); MIC (Enterobacter cloacae [17]): 0.25 µg/mL (≈ 0.652 µM); MBC (Klebsiella pneumoniae [19]): 0.06 µg/mL (≈ 0.156 µM); MBC (Enterobacter cloacae [20]): 0.03 µg/mL (≈ 0.0782 µM); MIC (Enterobacter cloacae [20]): 0.03 µg/mL (≈ 0.0782 µM); MBC (Pseudomonas aeruginosa [21]): 1 µg/mL (≈ 2.61 µM); MIC (Pseudomonas aeruginosa [21]): 0.5 µg/mL (≈ 1.3 µM); MBC (Pseudomonas aeruginosa [22]): 0.125 µg/mL (≈ 0.326 µM); MIC (Pseudomonas aeruginosa [22]): 0.125 µg/mL (≈ 0.326 µM); MIC (Escherichia coli [12]): 0.03 µg/mL (≈ 0.0782 µM)
CN(C)c1cc(NC(=O)CNC(C)(C)C)c(O)c2c1C[C@H]1C[C@H]3[C@H](N(C)C)C(O)=C(C(N)=O)C(=O)[C@@]3(O)C(O)=C1C2=O [TIGECYCLINE]	1 (≈ 1.71 µM)	0.5 (≈ 0.854 µM)	inactive	32 (≈ 54.6 µM)	inactive	inactive	inactive	inactive	inactive	2 (≈ 3.41 µM)	0.5 (≈ 0.854 µM)	inactive	inactive	0.06 (≈ 0.102 µM)	16 (≈ 27.3 µM)	0.5 (≈ 0.854 µM)	0.125 (≈ 0.213 µM)	0.5 (≈ 0.854 µM)	0.125 (≈ 0.213 µM)	0.125 (≈ 0.213 µM)	MBC (Pseudomonas aeruginosa [13]): 128 µg/mL (≈ 219 µM); MBC (Pseudomonas aeruginosa [3]): 32 µg/mL (≈ 54.6 µM); MBC (Enterobacter cloacae [14]): 2 µg/mL (≈ 3.41 µM); MIC (Enterobacter cloacae [14]): 0.5 µg/mL (≈ 0.854 µM); MBC (Pseudomonas aeruginosa [15]): 8 µg/mL (≈ 13.7 µM); MIC (Pseudomonas aeruginosa [15]): 2 µg/mL (≈ 3.41 µM); MBC (Enterobacter cloacae [17]): 2 µg/mL (≈ 3.41 µM); MIC (Enterobacter cloacae [17]): 0.5 µg/mL (≈ 0.854 µM); MBC (Klebsiella pneumoniae [19]): 1 µg/mL (≈ 1.71 µM); MBC (Enterobacter cloacae [20]): 0.5 µg/mL (≈ 0.854 µM); MIC (Enterobacter cloacae [20]): 0.25 µg/mL (≈ 0.427 µM); MBC (Pseudomonas aeruginosa [21]): 32 µg/mL (≈ 54.6 µM); MIC (Pseudomonas aeruginosa [21]): 8 µg/mL (≈ 13.7 µM); MBC (Pseudomonas aeruginosa [22]): 8 µg/mL (≈ 13.7 µM); MIC (Pseudomonas aeruginosa [22]): 2 µg/mL (≈ 3.41 µM); MIC (Escherichia coli [12]): 0.06 µg/mL (≈ 0.102 µM)
